Drawing on ChEMBL document CHEMBL3244258, “Derivatives of tetrahydro-1,4-benzodiazepines as potential antihypertensive agents” (1977), this text covers Activity for 15 compounds.

SMILES strings stand for the structures.

In test [1] the test system is Rattus norvegicus. The test is described as follows: Antihypertensive activity in left kidney ligation and contralateral nephrectomy-induced hypertensive Sprague-Dawley rat model assessed as change in systolic blood pressure at 75 mg/kg, po administered via stomach tube. The test is classed as functional, Artery. The gist of the method: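 Conscious female rats made hypertensive by figure-8 ligature of left kidney, contralateral nephrectomy 1 week later. Dosed orally by stomach tube. Systolic pressure measured at the tail with occluding and sensing cuffs and a pressure transducer, before dosing and 1.5 and 4 h after. Values are group means of 4 or 8 rats.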

Test [2] relates to Rattus norvegicus. The test is described as follows: Antihypertensive activity in pithed rat assessed as change in sympathetic outflow activation-induced systemic pressor response at 30 mg/kg, iv at 5 Hz frequency. The format is functional. The gist of the method:
(§1)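 Pithed-rat preparation under ether anesthesia with artificial respiration, pretreated with atropine 1 mg/kg and d-tubocurarine chloride 1 mg/kg. Sympathetic outflow activated electrically at 2.5, 5 or 10 Hz. Carotid pressure responses taken before and after one or more test doses given via jugular vein. Reported as percent change in pressor response.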

In test [3] the test system is Rattus norvegicus. Kind of test: Antihypertensive activity in pithed rat assessed as change in phenylephrine-induced systemic pressor response at 10 mg/kg, iv in presence of 4 mg/kg phenylephrine. The format is functional. The gist of the method:
(§2)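 Ether-anesthetized, artificially respired rats pretreated with atropine 1 mg/kg and d-tubocurarine chloride 1 mg/kg. Carotid arterial pressure recorded; drugs given into the jugular vein. Pressor responses to iv phenylephrine measured before and after one or more iv doses of test compound. Reported as percent change in response.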

The subject of test [4] is Rattus norvegicus. The test is described as follows: Antihypertensive activity in pithed rat assessed as change in sympathetic outflow activation-induced systemic pressor response at 10 mg/kg, iv at 5 Hz frequency. The test is classed as functional. A digest of the protocol:
as §1

Test [5] deals with Rattus norvegicus. The test is described as follows: Antihypertensive activity in pithed rat assessed as change in phenylephrine-induced systemic pressor response at 30 mg/kg, iv in presence of 2 mg/kg phenylephrine. The test is classed as functional. The gist of the method: as §2
Test [6] deals with Rattus norvegicus. The test is described as follows: Antihypertensive activity in pithed rat assessed as change in phenylephrine-induced systemic pressor response at 30 mg/kg, iv in presence of 4 mg/kg phenylephrine. The test is classed as functional. The gist of the method:
as §2

Test [7] concerns Rattus norvegicus. Kind of test: Antihypertensive activity in pithed rat assessed as change in sympathetic outflow activation-induced systemic pressor response at 10 mg/kg, iv at 10 Hz frequency. The format is functional. The gist of the method: as §1
For test [8], the system named is Rattus norvegicus. The test is described as follows: Antihypertensive activity in pithed rat assessed as change in phenylephrine-induced systemic pressor response at 10 mg/kg, iv in presence of 2 mg/kg phenylephrine. The test is classed as functional. A digest of the protocol:
as §2

The test system of test [9] is Rattus norvegicus. Kind of test: Antihypertensive activity in pithed rat assessed as change in sympathetic outflow activation-induced systemic pressor response at 30 mg/kg, iv at 2.5 Hz frequency. The test is classed as functional. A digest of the protocol:
as §1

The subject of test [10] is Rattus norvegicus. Kind of test: Antihypertensive activity in pithed rat assessed as change in sympathetic outflow activation-induced systemic pressor response at 30 mg/kg, iv at 10 Hz frequency. The test is classed as functional. The gist of the method: as §1
The subject of test [11] is Rattus norvegicus. The test is described as follows: Antihypertensive activity in pithed rat assessed as change in sympathetic outflow activation-induced systemic pressor response at 10 mg/kg, iv at 2.5 Hz frequency. The format is functional. The gist of the method:
as §1

The test system of test [12] is Rattus norvegicus. The test is described as follows: Antihypertensive activity in pithed rat assessed as change in phenylephrine-induced systemic pressor response at 5 mg/kg, iv in presence of 4 mg/kg phenylephrine. The test is classed as functional. The gist of the method: as §2
In test [13] the test system is Rattus norvegicus. Kind of test: Antihypertensive activity in pithed rat assessed as change in phenylephrine-induced systemic pressor response at 1 mg/kg, iv in presence of 2 mg/kg phenylephrine. The test is classed as functional. The gist of the method:
as §2

For test [14], the system named is Rattus norvegicus. Kind of test: Antihypertensive activity in pithed rat assessed as change in sympathetic outflow activation-induced systemic pressor response at 5 mg/kg, iv at 10 Hz frequency. The format is functional. The gist of the method:
as §1

In test [15] the test system is Rattus norvegicus. Kind of test: Antihypertensive activity in pithed rat assessed as change in sympathetic outflow activation-induced systemic pressor response at 1 mg/kg, iv at 5 Hz frequency. The format is functional. A digest of the protocol:
as §1

The subject of test [16] is Rattus norvegicus. The test is described as follows: Antihypertensive activity in pithed rat assessed as change in phenylephrine-induced systemic pressor response at 1 mg/kg, iv in presence of 4 mg/kg phenylephrine. The format is functional. The gist of the method: as §2
Test [17] has as its system Rattus norvegicus. Kind of test: Antihypertensive activity in pithed rat assessed as change in phenylephrine-induced systemic pressor response at 5 mg/kg, iv in presence of 2 mg/kg phenylephrine. The test is classed as functional. A digest of the protocol: as §2
The test system of test [18] is Rattus norvegicus. Kind of test: Antihypertensive activity in pithed rat assessed as change in sympathetic outflow activation-induced systemic pressor response at 1 mg/kg, iv at 2.5 Hz frequency. The format is functional. A digest of the protocol:
as §1

Test [19] has as its system Rattus norvegicus. The test is described as follows: Antihypertensive activity in pithed rat assessed as change in sympathetic outflow activation-induced systemic pressor response at 5 mg/kg, iv at 2.5 Hz frequency. The format is functional. The gist of the method:
as §1

The subject of test [20] is Rattus norvegicus. Kind of test: Antihypertensive activity in pithed rat assessed as change in sympathetic outflow activation-induced systemic pressor response at 5 mg/kg, iv at 5 Hz frequency. The format is functional. A digest of the protocol:
as §1

Test [21] concerns Rattus norvegicus. The test is described as follows: Antihypertensive activity in pithed rat assessed as change in sympathetic outflow activation-induced systemic pressor response at 1 mg/kg, iv at 10 Hz frequency. The format is functional. The gist of the method:
as §1

Test [22] has as its system Rattus norvegicus. Kind of test: Antihypertensive activity in pithed rat assessed as change in sympathetic outflow activation-induced systemic pressor response at 15 mg/kg, iv at 2.5 Hz frequency. The format is functional. A digest of the protocol: as §1
For test [23], the system named is Rattus norvegicus. The test is described as follows: Antihypertensive activity in pithed rat assessed as change in sympathetic outflow activation-induced systemic pressor response at 15 mg/kg, iv at 10 Hz frequency. The test is classed as functional. The gist of the method: as §1
Test [24] relates to Rattus norvegicus. The test is described as follows: Antihypertensive activity in pithed rat assessed as change in phenylephrine-induced systemic pressor response at 15 mg/kg, iv in presence of 4 mg/kg phenylephrine. The test is classed as functional. A digest of the protocol:
as §2

The test system of test [25] is Rattus norvegicus. The test is described as follows: Antihypertensive activity in pithed rat assessed as change in phenylephrine-induced systemic pressor response at 15 mg/kg, iv in presence of 2 mg/kg phenylephrine. The test is classed as functional. A digest of the protocol:
as §2

Test [26] has as its system Rattus norvegicus. Kind of test: Antihypertensive activity in pithed rat assessed as change in sympathetic outflow activation-induced systemic pressor response at 15 mg/kg, iv at 5 Hz frequency. The test is classed as functional. The gist of the method: as §1
For test [27], the system named is Rattus norvegicus. The test is described as follows: Antihypertensive activity in pithed rat assessed as change in phenylephrine-induced systemic pressor response at 20 mg/kg, iv in presence of 4 mg/kg phenylephrine. The test is classed as functional. A digest of the protocol: as §2
Test [28] has as its system Rattus norvegicus. The test is described as follows: Antihypertensive activity in pithed rat assessed as change in sympathetic outflow activation-induced systemic pressor response at 20 mg/kg, iv at 2.5 Hz frequency. The test is classed as functional. A digest of the protocol: as §1
For test [29], the system named is Rattus norvegicus. Kind of test: Antihypertensive activity in pithed rat assessed as change in sympathetic outflow activation-induced systemic pressor response at 20 mg/kg, iv at 5 Hz frequency. The format is functional. A digest of the protocol: as §1
The test system of test [30] is Rattus norvegicus. The test is described as follows: Antihypertensive activity in pithed rat assessed as change in sympathetic outflow activation-induced systemic pressor response at 20 mg/kg, iv at 10 Hz frequency. The test is classed as functional. A digest of the protocol: as §1
In test [31] the test system is Rattus norvegicus. Kind of test: Antihypertensive activity in pithed rat assessed as change in phenylephrine-induced systemic pressor response at 20 mg/kg, iv in presence of 2 mg/kg phenylephrine. The format is functional. A digest of the protocol:
as §2

Test [32] deals with Rattus norvegicus. The test is described as follows: Antihypertensive activity in pithed rat assessed as change in sympathetic outflow activation-induced systemic pressor response at 40 mg/kg, iv at 5 Hz frequency. The test is classed as functional. A digest of the protocol: as §1
The test system of test [33] is Rattus norvegicus. The test is described as follows: Antihypertensive activity in pithed rat assessed as change in sympathetic outflow activation-induced systemic pressor response at 40 mg/kg, iv at 2.5 Hz frequency. The test is classed as functional. A digest of the protocol: as §1
In test [34] the test system is Rattus norvegicus. Kind of test: Antihypertensive activity in pithed rat assessed as change in phenylephrine-induced systemic pressor response at 40 mg/kg, iv in presence of 2 mg/kg phenylephrine. The format is functional. The gist of the method:
as §2

In test [35] the test system is Rattus norvegicus. The test is described as follows: Antihypertensive activity in pithed rat assessed as change in phenylephrine-induced systemic pressor response at 40 mg/kg, iv in presence of 4 mg/kg phenylephrine. The format is functional. The gist of the method:
as §2

In test [36] the test system is Rattus norvegicus. The test is described as follows: Antihypertensive activity in pithed rat assessed as change in sympathetic outflow activation-induced systemic pressor response at 40 mg/kg, iv at 10 Hz frequency. The test is classed as functional. A digest of the protocol: as §1

As to `N=C(N)N1CCn2c3c(c4cccc(c42)C1)CCCC3.O=[N+]([O-])O`, in [1], the Activity is recorded as -8 mmHg.

Consider `C[N+]1(C)CCn2c3c(c4cccc(c42)C1)CCCC3.[I-]`, for which, in [1], the Activity turned out to be 3 mmHg.

On to `C[N+]1(C)CCNc2ccccc2C1.[I-]`, for which the Activity was -34% in test [2]; 39% in [3]; 9% in test [4]; -46 mmHg in [1]; 44% in test [5]; 74% in [6]. The Activity in [7] is 1%; in test [8] it was 23%; in [9], -38%; in test [10] it was -35%; in test [11], 10%.

For `N=C(N)NCCN1CCCCCCC1` [GUANETHIDINE], the Activity was 105% in test [12]; 64% in [13]; -94% in test [14]; -72% in test [15]; 57% in [16]; 160% in test [17]. For the same compound, the Activity in [18] was -85%; in test [19] it was -100%; in [20], -100%; in [21] it was -65%.

As to `C[N+]1(C)CCN2CCc3cccc(c32)C1.[I-]`, the Activity in test [22] is -93%; in test [23], -91%; in [1], -48 mmHg; in test [12], 18%; in test [14], -47%; in test [24] it was 12%. Further, the Activity was 68% in test [17]; 87% in [25]; -42% in test [19]; -87% in test [26]; -40% in test [20].

As to `CN1CCN(C(=N)N)Cc2ccccc21.O=[N+]([O-])O`, the Activity was -5% in test [3]; -20% in [27]; -67% in [4]; -60 mmHg in test [1]; -83% in [28]; -57% in test [7]. The Activity in test [8] is -14%; in test [29], -83%; in test [30], -82%; in test [11], -73%; in [31], -26%.

In the case of `CN1CC[N+](C)(C)Cc2ccccc21.[I-]`, the Activity in [1] is given as -51 mmHg.

Take `N/C(CN1CCNc2ccccc2C1)=N\O`: in [1], the Activity is listed as -12 mmHg.

Regarding `N=C(N)N1CCNc2ccccc2C1.O=[N+]([O-])O`, the Activity in test [27] was 5%; in test [1] it was -55 mmHg; in test [28], -39%; in [32], -100%; in test [33] it was -82%; in test [29] it was -50%. Also, the Activity in [34] was 3%; in test [35], 10%; in [30], -58%; in test [36], -86%; in test [31], 8%.

In the case of `CCN1CC[N+](C)(CC)Cc2ccccc21.[I-]` (centres undefined), the Activity in test [1] is -21 mmHg.

`N=C(N)N1CCNc2ccc(Cl)cc2C1.O=[N+]([O-])O`: in [1], the Activity is reported as -34 mmHg.

Turning to `COc1cc2c(cc1OC)NCC[N+](C)(C)C2.[I-]`, the Activity in test [1] is 2 mmHg.

Take `CC1CNc2ccccc2C[N+]1(C)C.[I-]` (centres undefined): in [1], the Activity is listed as -4 mmHg.

For the compound `C[N+]1(C)CCNc2ccc(Cl)cc2C1.[I-]`, the Activity in test [1] was -4 mmHg.

As to `N=C(N)N1CCN2CCc3cccc(c32)C1.O=[N+]([O-])O`, the Activity in test [1] is listed as -12 mmHg.
